{"data": "Experimental data collected from several papers", "MAP2K3": "Dual specificity mitogen-activated protein kinase kinase 3 (MAP2K3, Homo sapiens, UniProt P46734)", "BCHE": "Cholinesterase (BCHE, Equus caballus, UniProt P81908)"}
{"SMILES": "CCN(CC)CCCC[C@H](NC(=O)[C@H](CC(C)C)NC(=O)[C@H](C)NC(=O)[C@H](Cc1ccccc1)NC(=O)c1ccc(C(C)(C)C)cc1)C(=O)N[C@@H](CO)C(=O)OC", "target": "Peregrin, bromodomain (BRPF1, Homo sapiens, UniProt P55201)", "effect on": "thermal stability", "method": "DSF", "tested at": "25 µM", "measurement": "ΔTm", "value": "0.47 °C"}
{"SMILES": "Cc1nn(C)cc1-c1nc2c(N3CCN(Cc4ccc(Cl)cc4)CC3)c(Cl)cnc2[nH]1", "target": "MAP2K3", "effect on": "binding", "method": "competition with immobilised ligand", "tested at": "1 µM", "measurement": "remaining binding", "value": "100%"}
{"SMILES": "COc1cc2c(cc1OC)C(=O)N(Cc1cnc3c(c1)OCCN3C)C2", "target": "BCHE", "effect on": "enzyme activity", "action": "inhibitor", "method": "Ellman", "tested at": "1 µM", "measurement": "inhibition", "value": "13.6%"}
{"SMILES": "C#Cc1n[nH]c2c(-c3cn([C@@H](C)c4ccccn4)c(=O)[nH]c3=O)cc(F)cc12", "target": "Serine/threonine-protein kinase Nek2 (NEK2, Homo sapiens, UniProt P51955)", "effect on": "enzyme activity", "action": "inhibitor", "tested at": "0.1 µM", "measurement": "inhibition", "value": "12%"}
{"SMILES": "Nc1ncc(-c2nc(N3CCOCC3)nc(N3CCOCC3)n2)c(C(F)F)n1", "target": "MAP2K3", "effect on": "binding", "method": "competition with immobilised ligand", "tested at": "10 µM", "measurement": "remaining binding", "value": "78%"}
{"SMILES": "COc1cc2c(cc1OC)C(=O)N(Cc1ccccn1)C2", "target": "BCHE", "effect on": "enzyme activity", "action": "inhibitor", "method": "Ellman", "tested at": "1 µM", "measurement": "inhibition", "value": "-8.8%"}
{"SMILES": "COc1ncccc1-c1cnn2ccc(N3CCN(C(=O)OC(C)C)CC3)nc12", "target": "MAP2K3", "effect on": "binding", "method": "competition with immobilised ligand", "tested at": "1 µM", "measurement": "remaining binding", "value": "80%"}
{"SMILES": "Cn1cc(-c2cc(F)cc(N3CCn4c(cc5c4CCCC5)C3=O)c2CO)cc(Nc2ccc(N3CCN(C4COC4)CC3)cn2)c1=O", "target": "SRSF protein kinase 2 (SRPK2, Homo sapiens, UniProt P78362)", "effect on": "enzyme activity", "action": "inhibitor", "tested at": "0.1 µM", "measurement": "inhibition", "value": "3%"}
{"SMILES": "COc1cc2c(cc1OC)C(=O)N(CCc1c[nH]c3ccccc13)C2", "target": "BCHE", "effect on": "enzyme activity", "action": "inhibitor", "method": "Ellman", "tested at": "1 µM", "measurement": "inhibition", "value": "0.7%"}
{"SMILES": "C[C@]12CC[C@@H]3c4ccc(OC(=O)N(CCCl)CCCl)cc4CC[C@H]3[C@@H]1CC[C@@H]2OP(=O)(O)O", "target": "Tyrosine-protein phosphatase non-receptor type 11 (PTPN11, Homo sapiens, UniProt Q06124)", "effect on": "binding", "method": "SPR", "measurement": "koff", "value": "0.02 s⁻¹"}
